{
  "source": "ChEMBL document CHEMBL3784919",
  "about": "“Design and synthesis of novel 5-aminosalicylate (5-ASA)-4-thiazolinone hybrid derivatives with promising antiproliferative activity” (Bioorg Med Chem Lett, 2016)",
  "key": {"[1]": {"system": "MCF7", "experiment": "Antiproliferative activity against human MCF7 cells assessed as cell survival at 10 uM after 48 hrs by SRB assay", "format": "functional", "details": "MCF7, 48 h, read-out: Survival", "method_in_brief": "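Human breast cancer MCF-7 cells were exposed once to a single compound concentration for 48 h. Vehicle controls received DMSO, added as 0.1%. Survival was read by sulforhodamine B staining and expressed as percent of cells remaining relative to the DMSO control, set at 100%, with SD.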"}, "[2]": {"system": "MCF7", "experiment": "Antiproliferative activity against human MCF7 cells assessed as cell viability after 48 hrs by SRB assay", "format": "functional, cell-based", "details": "MCF7, 48 h"}, "[3]": {"experiment": "Antiproliferative activity against human HCT116 cells assessed as cell viability after 48 hrs by SRB assay", "format": "functional, cell-based", "details": "HCT-116, 48 h"}, "[4]": {"system": "HeLa", "experiment": "Antiproliferative activity against human HeLa cells assessed as cell viability after 48 hrs by SRB assay", "format": "functional, cell-based"}, "[5]": {"system": "A549", "experiment": "Antiproliferative activity against human A549 cells assessed as cell viability after 48 hrs by SRB assay", "format": "functional, cell-based", "details": "A549, 48 h"}, "[6]": {"experiment": "Cytotoxicity against human F180 cells assessed as cell viability after 48 hrs by SRB assay", "format": "cell-based", "details": "F180, 48 h"}, "[7]": {"experiment": "Ratio of compound IC50 to doxorubicin IC50 for human F180 cells", "format": "ADME, cell-based", "details": "read-out: Ratio IC50"}},
  "data": [
    {"compound": "COC(=O)c1cc(NC2=NC(=O)/C(=C/c3ccc([N+](=O)[O-])cc3)S2)ccc1O", "values": [
      {"measurement": "viability at 10 µM", "setting": "[1]", "result": 73.9, "unit": "%"}
    ]},
    {"compound": "COC(=O)c1cc(NC2=NC(=O)/C(=C/c3cccc(Cl)c3)S2)ccc1O", "values": [
      {"measurement": "viability at 10 µM", "setting": "[1]", "result": 65.9, "unit": "%"}
    ]},
    {"compound": "COC(=O)c1cc(NC2=NC(=O)/C(=C/c3ccc(O)cc3)S2)ccc1O", "values": [
      {"measurement": "viability at 10 µM", "setting": "[1]", "result": 93.5, "unit": "%"}
    ]},
    {"compound": "COC(=O)c1cc(NC2=NC(=O)/C(=C/c3ccccc3Cl)S2)ccc1O", "values": [
      {"measurement": "viability at 10 µM", "setting": "[1]", "result": 85, "unit": "%"}
    ]},
    {"compound": "COC(=O)c1cc(NC2=NC(=O)/C(=C/c3ccccc3O)S2)ccc1O", "values": [
      {"measurement": "viability at 10 µM", "setting": "[1]", "result": 16.5, "unit": "%"},
      {"measurement": "IC50", "setting": "[2]", "result": 500, "unit": "nM"},
      {"measurement": "IC50", "setting": "[3]", "result": 3440, "unit": "nM"},
      {"measurement": "IC50", "setting": "[4]", "result": 1390, "unit": "nM"},
      {"measurement": "IC50", "setting": "[5]", "result": "> 10000", "unit": "nM"},
      {"measurement": "IC50", "setting": "[6]", "result": "> 10000", "unit": "nM"}
    ]},
    {"compound": "COC(=O)c1cc(NC2=NC(=O)/C(=C/c3ccc(F)cc3)S2)ccc1O", "values": [
      {"measurement": "viability at 10 µM", "setting": "[1]", "result": 86, "unit": "%"}
    ]},
    {"compound": "COC(=O)c1cc(NC2=NC(=O)/C(=C/c3ccc(Cl)cc3)S2)ccc1O", "values": [
      {"measurement": "viability at 10 µM", "setting": "[1]", "result": 28, "unit": "%"}
    ]},
    {"compound": "COC(=O)c1cc(NC2=NC(=O)/C(=C/c3cccc([N+](=O)[O-])c3)S2)ccc1O", "values": [
      {"measurement": "viability at 10 µM", "setting": "[1]", "result": 82.2, "unit": "%"}
    ]},
    {"compound": "COC(=O)c1cc(NC2=NC(=O)/C(=C/c3ccc(OC)c(OC)c3)S2)ccc1O", "values": [
      {"measurement": "viability at 10 µM", "setting": "[1]", "result": 26.6, "unit": "%"}
    ]},
    {"compound": "COC(=O)c1cc(NC2=NC(=O)/C(=C/c3ccc(C)cc3)S2)ccc1O", "values": [
      {"measurement": "viability at 10 µM", "setting": "[1]", "result": 17.8, "unit": "%"},
      {"measurement": "IC50", "setting": "[2]", "result": 410, "unit": "nM"},
      {"measurement": "IC50", "setting": "[3]", "result": 450, "unit": "nM"},
      {"measurement": "IC50", "setting": "[4]", "result": 85, "unit": "nM"},
      {"measurement": "IC50", "setting": "[5]", "result": 2200, "unit": "nM"},
      {"measurement": "IC50", "setting": "[6]", "result": 1050, "unit": "nM"}
    ]},
    {"compound": "COC(=O)c1cc(NC2=NC(=O)CS2)ccc1O", "values": [
      {"measurement": "viability at 10 µM", "setting": "[1]", "result": 97, "unit": "%"}
    ]},
    {"compound": "COC(=O)c1cc(NC2=NC(=O)/C(=C/c3cc(OC)c(OC)c(OC)c3)S2)ccc1O", "values": [
      {"measurement": "viability at 10 µM", "setting": "[1]", "result": 73.3, "unit": "%"}
    ]},
    {"compound": "COC(=O)c1cc(NC2=NC(=O)/C(=C/c3ccccc3)S2)ccc1O", "values": [
      {"measurement": "viability at 10 µM", "setting": "[1]", "result": 67.8, "unit": "%"}
    ]},
    {"compound": "COC(=O)c1cc(NC2=NC(=O)/C(=C/c3ccccc3OC)S2)ccc1O", "values": [
      {"measurement": "viability at 10 µM", "setting": "[1]", "result": 70, "unit": "%"}
    ]},
    {"compound": "COC(=O)c1cc(NC2=NC(=O)/C(=C/c3ccc(Br)cc3)S2)ccc1O", "values": [
      {"measurement": "viability at 10 µM", "setting": "[1]", "result": 19, "unit": "%"},
      {"measurement": "IC50", "setting": "[2]", "result": 70, "unit": "nM"},
      {"measurement": "IC50", "setting": "[3]", "result": 5580, "unit": "nM"},
      {"measurement": "IC50", "setting": "[4]", "result": 3480, "unit": "nM"},
      {"measurement": "IC50", "setting": "[5]", "result": 8300, "unit": "nM"},
      {"measurement": "IC50", "setting": "[6]", "result": 10000, "unit": "nM"},
      {"measurement": "selectivity ratio", "setting": "[7]", "result": 28}
    ]},
    {"compound": "COC(=O)c1cc(NC2=NC(=O)/C(=C/c3ccc(N(C)C)cc3)S2)ccc1O", "values": [
      {"measurement": "viability at 10 µM", "setting": "[1]", "result": 16.2, "unit": "%"},
      {"measurement": "IC50", "setting": "[2]", "result": 630, "unit": "nM"},
      {"measurement": "IC50", "setting": "[3]", "result": 310, "unit": "nM"},
      {"measurement": "IC50", "setting": "[4]", "result": 180, "unit": "nM"},
      {"measurement": "IC50", "setting": "[5]", "result": 2400, "unit": "nM"},
      {"measurement": "IC50", "setting": "[6]", "result": 940, "unit": "nM"}
    ]},
    {"compound": "COC(=O)c1cc(NC2=NC(=O)/C(=C/c3ccc4c(c3)OCO4)S2)ccc1O", "values": [
      {"measurement": "viability at 10 µM", "setting": "[1]", "result": 28, "unit": "%"}
    ]},
    {"compound": "COC(=O)c1cc(NC2=NC(=O)/C(=C/c3cccc(Br)c3)S2)ccc1O", "values": [
      {"measurement": "viability at 10 µM", "setting": "[1]", "result": 68, "unit": "%"}
    ]},
    {"compound": "COC(=O)c1cc(NC2=NC(=O)/C(=C/c3ccc(OC)cc3)S2)ccc1O", "values": [
      {"measurement": "viability at 10 µM", "setting": "[1]", "result": 26, "unit": "%"}
    ]},
    {"compound": "COc1cccc2c1C(=O)c1c(O)c3c(c(O)c1C2=O)C[C@@](O)(C(=O)CO)C[C@@H]3O[C@H]1C[C@H](N)[C@H](O)[C@H](C)O1", "note": "[DOXORUBICIN]", "values": [
      {"measurement": "viability at 10 µM", "setting": "[1]", "result": 4, "unit": "%"},
      {"measurement": "IC50", "setting": "[3]", "result": 380, "unit": "nM"},
      {"measurement": "IC50", "setting": "[4]", "result": 100, "unit": "nM"},
      {"measurement": "IC50", "setting": "[5]", "result": 450, "unit": "nM"},
      {"measurement": "IC50", "setting": "[6]", "result": 350, "unit": "nM"}
    ]}
  ]
}
